Results of several laboratories.
Protocols differ between the studies behind these lines.
Medium: plasma

COc1ccc2c(Cc3ccccc3F)c3n(c(=O)c2c1OC)CCc1cc2c(cc1-3)OCO2  clearance (rat; intravenous, 5 mg/kg): 3.67 mL/min/kg
Cc1nn2c(-c3c(C)nn(C)c3-c3ccc(C(F)(F)F)cc3)nc(CO)c2c(=O)[nH]1  clearance (male Wistar rat; intravenous, 1 mg/kg): 28 mL/min/kg
COCCOC(=O)C1=C(C)NC(C)=C(C(=O)OC(C)C)C1c1cccc([N+](=O)[O-])c1 (stereo not drawn)  CL/F (male Sprague-Dawley rat; oral, 12 mg/kg): 0.0943 mL/min/kg
CNCc1cc(-c2ccccc2F)n(S(=O)(=O)c2cccnc2)c1  CL/F (Sprague-Dawley rat; oral, 10 mg/kg): 293 mL/min/kg
CCCC[C@@H]1NC(=O)[C@H](Cc2ccc(O)cc2)NC(=O)[C@@H]2CCCN2C(=O)[C@H](CC(=O)O)NC(=O)[C@H](C)NC(=O)[C@H](Cc2ccccc2)NC(=O)[C@@H]2CSCCC(=O)N3CN(CN(C3)C(=O)CCSC[C@@H](C(=O)N[C@@H](C)C(N)=O)NC1=O)C(=O)CCSC[C@H](NC(C)=O)C(=O)N[C@@H](CC(C)(C)C)C(=O)N1CCC[C@H]1C(=O)N[C@@H](CCC(=O)O)C(=O)N[C@H](CCCCNC(=O)CCc1cn(CCOCCOCCOCCOCCOCCOCCOCCOCCOCCOCCNC(=O)c3cc(C(=O)NCCOCCOCCOCCOCCOCCOCCOCCOCCOCCOCCn4cc(CCC(=O)NCCCC[C@H]5NC(=O)[C@H](CCC(=O)O)NC(=O)[C@@H]6CCCN6C(=O)[C@H](CC(C)(C)C)NC(=O)[C@@H](NC(C)=O)CSCCC(=O)N6CN7CN(C6)C(=O)CCSC[C@H](NC(=O)[C@H](Cc6ccc(O)cc6)NC(=O)[C@@H]6CCCN6C5=O)C(=O)N[C@@H](Cc5ccccc5)C(=O)N[C@@H](C)C(=O)N[C@@H](CC(=O)O)C(=O)N5CCC[C@H]5C(=O)N[C@@H](Cc5ccc(O)cc5)C(=O)N[C@@H](CCCC)C(=O)N[C@H](C(=O)N[C@@H](C)C(N)=O)CSCCC7=O)nn4)cc(C(=O)NCCOCCOCCOCCOCCOCCOCCOCCOCCOCCOCCn4cc(CCC(=O)N[C@H]5CSCCC(=O)N6CN7CN(C6)C(=O)CCSC[C@H](NC(=O)[C@@H](CC(=O)O)NC(=O)[C@H](Cc6cccc8ccccc68)NC(=O)[C@@H]6CCCN6C5=O)C(=O)N[C@@H](CCSC)C(=O)N[C@@H](CCCCNC(=N)N)C(=O)N[C@@H](CC(=O)O)C(=O)N[C@@H](Cc5c[nH]c6ccccc56)C(=O)N[C@@H](CO)C(=O)N[C@@H]([C@@H](C)O)C(=O)N5CCC[C@H]5C(=O)N5C[C@H](O)C[C@H]5C(=O)N[C@@H](Cc5c[nH]c6ccccc56)C(=O)N[C@H](C(N)=O)CSCCC7=O)nn4)c3)nn1)C(=O)N1CCC[C@H]1C(=O)N[C@@H](Cc1ccc(O)cc1)C(=O)N2  clearance (rat; intravenous, 2 mg/kg): 9.2 mL/min/kg
CCc1nc(C(N)=O)c(Nc2ccc(N3CCC(N4CCN(C)CC4)CC3)c(OC)c2)nc1NC1CCOCC1  CL/F (rat; oral, 10 mg/kg): 0.9 L/h
Oc1c(Br)cc(Cl)c2cccnc12  CL/F (Sprague-Dawley rat; subcutaneous, 10 mg/kg): 31.7 mL/min/kg
CCOC(=O)[C@@]12C[C@@H]1[C@@H](n1ccc3c(NC)nc(C#Cc4ccc(Cl)s4)nc31)[C@H](O)[C@@H]2O  clearance (male Sprague-Dawley rat; intravenous, 0.5 mg/kg): 302 mL/min/kg
COc1ccc2c(=O)n(C)c(-c3ccccc3)nc2c1  clearance (male Sprague-Dawley rat; intravenous, 2 mg/kg): 39 mL/min/kg
